Common to all, as to assay type: binding
Test [1] deals with T1, Munc13-1 C1 (WT) (Rattus norvegicus, UniProt Q62768). Description: photolabeling, LC-MS/MS. Particulars: covalent (photoaffinity), site Glu-582.
Test [2] addresses T1, Munc13-1 C1 (WT). Briefly: intrinsic fluorescence quenching, logistic fit. In outline:
(§1)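 GST-fused Munc13-1 C1 domain (wild type or Glu-582 mutant) was expressed in E. coli BL21 DE3 gold, affinity-purified and thrombin-cleaved. Protein was held at 1 μM in 50 mM Tris, 100 mM NaCl, pH 7.4. Alcohols were added neat or from a 0.25 M DMSO stock, at 1–250, 1–150 or 1–5 mM depending on the alcohol. After 15 min incubation, samples were excited at 280 nm. Emission at 348–350 nm was buffer-corrected and fitted to a logistic equation; runs were done in triplicate.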

Test [3] concerns the target Munc13-1 C1 (WT) (Rattus norvegicus, UniProt Q62768, E582H). Description: intrinsic fluorescence quenching, logistic fit. In outline:
as §1

For test [4], the target named is Munc13-1 C1 (WT) (Rattus norvegicus, UniProt Q62768, E582A). Briefly: intrinsic fluorescence quenching, logistic fit. In outline:
as §1

Test [5] concerns the target Munc13-1 C1 (WT) (Rattus norvegicus, UniProt Q62768, E582L). Description: intrinsic fluorescence quenching, logistic fit. A digest of the protocol: as §1

The structures appear in SMILES notation.

For orientation: EC50 means the concentration at which the effect is half-maximal. A low value points to greater potency.

With `CC1(CCO)N=N1` [3-azibutanol], the “photolabeling, LC-MS/MS; fluorescence quenching” value in test [1] is 3-azibutanol labeled the Munc13-1 C1 at the Glu-582 site.
`CCO` [Ethanol] came in with a half-maximal effective concentration (EC50) in test [2] of 51.7 ± 2.8 mM.
Consider `CCCCO` [Butanol], for which the concentration giving a half-maximal response (EC50) amounted to 75.3 ± 1.9 mM in test [3], 59.9 ± 0.9 mM in test [4], 25.8 ± 1.1 mM in test [2] and 70.5 ± 1.8 mM in test [5].
For the compound `CCCCCCCCO` [Octanol], the EC50 in test [3] is 1.1 ± 0.07 mM; in test [4], 2.6 ± 0.2 mM; in test [2], 0.7 ± 0.03 mM; in test [5] it was 3.3 ± 0.06 mM.

The record behind these values is article PMC3766433 (Journal of neurochemistry, 2013).
